# ChEMBL document CHEMBL4152184, “NB 06: From a simple lysosomotropic aSMase inhibitor to tools for elucidating the role of lysosomes in signaling apoptosis and LPS-induced inflammation” (Eur J Med Chem, 2018)
# Target: T1, Acid ceramidase (Homo sapiens) (UniProt Q13510)
# T1 sequence (whole entry): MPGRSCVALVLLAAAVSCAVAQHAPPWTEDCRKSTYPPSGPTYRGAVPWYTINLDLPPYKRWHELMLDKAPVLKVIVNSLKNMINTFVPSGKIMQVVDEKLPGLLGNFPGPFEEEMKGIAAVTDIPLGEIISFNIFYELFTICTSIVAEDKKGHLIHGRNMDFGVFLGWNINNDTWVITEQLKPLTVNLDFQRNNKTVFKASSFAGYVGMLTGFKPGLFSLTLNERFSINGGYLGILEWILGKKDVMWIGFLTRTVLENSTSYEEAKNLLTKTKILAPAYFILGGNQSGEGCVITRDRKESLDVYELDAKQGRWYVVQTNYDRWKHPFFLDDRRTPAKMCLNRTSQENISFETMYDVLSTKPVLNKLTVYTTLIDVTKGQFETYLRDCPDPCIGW
# Assay: Inhibition of acid ceramidase in human PBMC assessed as ratio of C16-ceramide/lipid phosphate level at 10 uM incubated for 30 mins measured after 4 hrs by HPLC method
# Assay type: cell-based
# In short: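 Human macrophages from primary culture were preincubated 30 min with 10 µM compound. They were then stimulated 4 h with mmLDL (54 µg/mL), TNFalpha (3 ng/mL) or exogenous C6-ceramide (10 µM), or left unstimulated. Individual ceramide species (C16 and C24:1) were quantified in the cell lipid extracts.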
structure (smiles),measurement,value
COc1ccc(CCN(C)CCCn2c3ccccc3c3ccccc32)cc1,Ratio,0.38
